PubChem BioAssay
Active and inactive are the calls of the source.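 The calls were made as follows, unless noted: active = Her2 level under about 52% in both replicate screens, with viability over 70% of control (limit read from the data); inconclusive = Her2 under the limit in one screen only, or viability under 70%; inactive = Her2 level above the set limit.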

Experiments:
[1] = Her2 expression decrease, cell viability multiplex – SKBR3 breast tumor cells, AlphaScreen, ATP viability, primary screen (AID 461); details: SKBR3 Her2 protein level, 18-24 h, measured here: SKBR3 viability, ATP luminescence, at 10 µM;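 as to Her2 level: lower value means less Her2 protein in the cells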;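 as to viability: percent of carrier control wells set as 100% viability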
[2] = biological target: Receptor tyrosine-protein kinase erbB-2 (Homo sapiens) (UniProt P04626); assay: as above; details: 18-24 h, at 10 µM, stronger effect = lower value
Receptor tyrosine-protein kinase erbB-2 (Homo sapiens), sequence (P04626 whole entry, looked up): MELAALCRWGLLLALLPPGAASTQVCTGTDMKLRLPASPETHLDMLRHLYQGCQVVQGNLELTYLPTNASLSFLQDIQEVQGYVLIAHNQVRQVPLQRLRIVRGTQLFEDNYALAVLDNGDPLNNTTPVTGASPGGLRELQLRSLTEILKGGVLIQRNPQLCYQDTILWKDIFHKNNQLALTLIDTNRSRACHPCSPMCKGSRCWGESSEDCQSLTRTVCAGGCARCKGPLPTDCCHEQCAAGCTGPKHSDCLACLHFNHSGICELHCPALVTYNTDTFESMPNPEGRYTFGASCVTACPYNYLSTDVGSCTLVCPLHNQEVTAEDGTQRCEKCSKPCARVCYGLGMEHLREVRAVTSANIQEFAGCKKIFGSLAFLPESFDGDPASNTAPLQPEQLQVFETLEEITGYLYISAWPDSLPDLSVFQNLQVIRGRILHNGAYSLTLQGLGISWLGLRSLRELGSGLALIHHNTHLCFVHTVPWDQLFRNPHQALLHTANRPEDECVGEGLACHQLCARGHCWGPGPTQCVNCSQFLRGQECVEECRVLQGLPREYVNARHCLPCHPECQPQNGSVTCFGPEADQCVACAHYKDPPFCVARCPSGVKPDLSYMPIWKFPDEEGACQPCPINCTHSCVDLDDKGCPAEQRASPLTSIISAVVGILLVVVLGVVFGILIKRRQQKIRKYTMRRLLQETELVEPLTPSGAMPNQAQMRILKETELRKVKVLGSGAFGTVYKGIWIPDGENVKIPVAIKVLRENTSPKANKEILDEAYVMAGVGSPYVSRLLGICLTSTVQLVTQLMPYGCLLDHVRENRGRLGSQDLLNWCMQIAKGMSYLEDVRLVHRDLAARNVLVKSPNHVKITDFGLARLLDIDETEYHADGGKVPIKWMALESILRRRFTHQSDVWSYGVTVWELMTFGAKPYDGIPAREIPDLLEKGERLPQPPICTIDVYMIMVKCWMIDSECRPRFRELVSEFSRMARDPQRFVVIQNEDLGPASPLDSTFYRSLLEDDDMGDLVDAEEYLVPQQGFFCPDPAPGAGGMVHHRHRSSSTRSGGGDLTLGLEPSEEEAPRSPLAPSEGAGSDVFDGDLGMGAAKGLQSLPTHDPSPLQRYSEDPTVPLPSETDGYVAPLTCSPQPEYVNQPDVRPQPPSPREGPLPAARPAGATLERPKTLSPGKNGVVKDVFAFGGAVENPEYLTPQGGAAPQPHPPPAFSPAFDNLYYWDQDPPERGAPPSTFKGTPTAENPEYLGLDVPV

[3] = reduced viability of SK-BR-3 breast cancer cells – cell-based, 24 h, human, pilot screen (AID 572;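 active = viability at or below 10% of carrier control in both of two separate runs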;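 also: compound exposure lasted between 18 and 24 h rather than exactly 24 h; 100% = carrier-treated control wells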); details: SK-BR-3 viability, CellTiter-Glo luminescence, at 10 µM, stronger effect = lower value
[4] = HUVEC growth inhibition – cell-based, human, primary screen (AID 575;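 active = viability at or below 30% in both replicate assays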;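 also: 100% = median of untreated cell wells with 0.1% DMSO on each plate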); details: HUVEC proliferation, CellTiter-Glo luminescence, 72 h; at 10 µM; stronger effect = lower value
Outline: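 Test system – primary HUVEC, no more than 12 passages · Dosing – one dose, 10 µM final, 0.1% DMSO · Times – 72 h treatment at 37 °C · Measured by – ATP-based CellTiter-Glo luminescent read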

[5] = H69AR cell proliferation blockers – human, duplicate replicates, primary screen (AID 580;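 active = viability at or under a set limit in both replicates, limit being median viability minus 3 SD, cut at about 48% in these data, passing the limit was not always enough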;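 also: 100% = mean luminescence of untreated wells and 0% = no signal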); details: H69AR lung tumor cells viability, ATP luminescence, 72 h; at 10 µM; stronger effect = lower value
[6] = MRP1 drug-resistance reversers in H69AR cells – cell-based, doxorubicin co-treatment, pilot screen (AID 601;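 active = viability loss from added drug above about 55%, and viability with drug at most 40%, in both replicates, limit read from the data, passing the limit was not always enough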); details: CellTiter-Glo, 72 h, at 10 µM; for differential viability (reversal): stronger effect = higher value
[7] = yeast transport mutant growth inhibition pilot in 384-well plates, post-Golgi transport modulator project (AID 636; in the data active = inhibition above about 31%); details: absorbance 615 nm, about 18 h, stronger effect = higher value
[8] = growth suppression of yeast trafficking mutant, preliminary HTS, modulators of trafficking downstream of Golgi apparatus project, 1536-format plate, OD 615 nm (AID 637; in the data active = inhibition above about 30%); details: yeast transport mutant growth, absorbance 615 nm, 18 h; stronger effect = higher value
[9] = H69AR cells + 2 uM doxorubicin, measured here: viability with 2 uM doxorubicin, stronger effect = lower value
[10] = H69AR cells, compound alone cytotoxicity

Row | Structure (SMILES) | viability [1] [%] | Her2 level [2] | viability [3] | viability [4] | viability [5] | differential viability (reversal) ([6]; H69AR cells + 2 uM doxorubicin) | viability [6, 9] [%] | viability [6, 10] [%] | inhibition [7] | inhibition [8]
1 | COCCn1c(C)cc(C(=O)COC(=O)c2n[nH]c3ccccc23)c1C | 97.5 | 84% (inactive) | 97.5% (inactive) | 92.5% (inactive) | 81.3% (inactive) | -2.8% (inactive) | 84.1 | 81.3 | -8.24% (inactive) | 0.98% (inactive)
2 | O=C1NC(c2ccccc2)(C(F)(F)F)SC2=CCCCCN12 (stereo not given) | 90.5 | 106% (inactive) | 90.5% (inactive) | 86.2% (inactive) | 94.3% (inactive) | 2.37% (inactive) | 92 | 94.3 | -3.29% (inactive) | -3.33% (inactive)
3 | CN1C2C=C3C(C#N)=C(N)C(C#N)(C#N)[C@@H](c4ccc(Cl)cc4)[C@@H]3C1CC2 (stereo not given in full) | 95 | 87% (inactive) | 95% (inactive) | 91.3% (inactive) | 68.9% (inactive) | -26.1% (inactive) | 94.9 | 68.9 | -5.73% (inactive) | -0.32% (inactive)
4 | CCSc1nnc(NC(=O)c2csc(C)c2)s1 | 95 | 83.5% (inactive) | 95% (inactive) | 81.2% (inactive) | 87.7% (inactive) | -7.62% (inactive) | 95.3 | 87.7 | -2.27% (inactive) | -5.41% (inactive)
5 | O=C(O)C1CC=CCC1C(=O)Nc1ccc(S(=O)(=O)N2CCCc3ccccc32)cc1 (stereo not given) | 85.5 | 88% (inactive) | 85.5% (inactive) | 64.4% (inactive) | 98.7% (inactive) | 4.55% (inactive) | 94.1 | 98.7 | -3.73% (inactive) | 0% (inactive)
6 | Cc1nc(=S)n(-c2ccccc2)[nH]1 | 104 | 107% (inactive) | 104% (inactive) | 107% (inactive) | 107% (inactive) | 2.28% (inactive) | 105 | 107 | -3.2% (inactive) | -9.35% (inactive)
7 | Cc1c(C(=O)OC(C)C)[nH]c2c1C(=O)CCC2 | 96.5 | 104% (inactive) | 96.5% (inactive) | 102% (inactive) | 106% (inactive) | 12.9% (inactive) | 93 | 106 | 0.39% (inactive) | -6.29% (inactive)
8 | COc1ccc2c(C(=O)CN(C)C3CCCCC3)c[nH]c2c1 | 115 | 72.5% (inactive) | 115% (inactive) | 92.3% (inactive) | 64.7% (inactive) | -10.2% (inactive) | 74.9 | 64.7 | -0.92% (inactive) | -0.81% (inactive)
9 | Clc1ccc(Cl)c(-c2ccc(/C=N/c3ncn[nH]3)o2)c1 | 105 | 81% (inactive) | 105% (inactive) | 64.5% (inactive) | 72.8% (inactive) | -11.9% (inactive) | 84.8 | 72.8 | -6.8% (inactive) | 4.59% (inactive)
10 | CCCn1c2c(c(O)c(C(=O)Nc3ccc(C)cn3)c1=O)CCCC2 | 102 | 82.5% (inactive) | 102% (inactive) | 96.8% (inactive) | 88% (inactive) | -9.88% (inactive) | 97.9 | 88 | -2.89% (inactive) | -5.81% (inactive)
11 | Cc1sc(NC(=O)CSc2nc(N)n(CC(=O)c3ccccc3)n2)c(C#N)c1C | 103 | 106% (inactive) | 103% (inactive) | 103% (inactive) | 90.4% (inactive) | -0.79% (inactive) | 91.2 | 90.4 | -3.65% (inactive) | -6.83% (inactive)
12 | CCn1nc(C)c(NC(=O)c2cc(Br)ccc2Cl)c1C | 84.5 | 78% (inactive) | 84.5% (inactive) | 88.5% (inactive) | 94% (inactive) | 14.3% (inactive) | 79.7 | 94 | -4.42% (inactive) | 3.44% (inactive)
13 | COc1ccc2cnn(-c3ccccc3)c(=O)c2c1OC | 98 | 91% (inactive) | 98% (inactive) | 126% (inactive) | 103% (inactive) | 18.2% (inactive) | 84.6 | 103 | -1.71% (inactive) | 1.64% (inactive)
14 | COCC(=O)N(Cc1nc2ccccc2c(=O)[nH]1)Cc1cccs1 | 103 | 100% (inactive) | 103% (inactive) | 93.3% (inactive) | 98.8% (inactive) | -2.5% (inactive) | 101 | 98.8 | -3.07% (inactive) | -0.65% (inactive)
15 | C/C(N)=C(\C#N)C(=O)NCCc1ccccn1 | 81 | 102% (inactive) | 81% (inactive) | 108% (inactive) | 114% (inactive) | 7.44% (inactive) | 107 | 114 | -1.45% (inactive) | 1.48% (inactive)
16 | COc1ccc2c(c1)n([O-])c1c([n+]2=O)CCC1 | 110 | 91.5% (inactive) | 110% (inactive) | 109% (inactive) | 100% (inactive) | -6% (inactive) | 106 | 100 | -1.18% (inactive) | -4.55% (inactive)

Row | Structure (SMILES) | viability [1] [%] | Her2 level [2] | viability [3] | viability [4] | viability [5] | differential viability (reversal) ([6]; H69AR cells + 2 uM doxorubicin) | viability [6, 9] [%] | viability [6, 10] [%] | inhibition [7] | inhibition [8]
17 | CCCS(=O)(=O)N1CCN(Cc2ccc(OCc3ccccc3)c(OC)c2)CC1 | 84.5 | 114% (inactive) | 84.5% (inactive) | 105% (inactive) | 87.8% (inactive) | -5.26% (inactive) | 93.1 | 87.8 | 4.19% (inactive) | 30.2% (active)
18 | CCOc1ccc(C(c2nnnn2Cc2ccccc2)N2CCN(C(=O)c3ccco3)CC2)cc1 (stereo not given) | 92.5 | 106% (inactive) | 92.5% (inactive) | 85.8% (inactive) | 98.3% (inactive) | -4.47% (inactive) | 103 | 98.3 | 0.53% (inactive) | -1.9% (inactive)
19 | COCc1cc(C)c2c(N)c(C#N)sc2n1 | 88 | 100% (inactive) | 88% (inactive) | 91.5% (inactive) | 99.6% (inactive) | 15.3% (inactive) | 84.3 | 99.6 | -1.32% (inactive) | -2.55% (inactive)
20 | CCc1nnc(NC(=O)c2ccc(COc3ccccc3)o2)s1 | 97 | 104% (inactive) | 97% (inactive) | 77.9% (inactive) | 111% (inactive) | 2.33% (inactive) | 109 | 111 | -3.97% (inactive) | -4.6% (inactive)
21 | CCCn1nnnc1SCC(=O)c1ccc2c(c1)OCCO2 | 90 | 108% (inactive) | 90% (inactive) | 110% (inactive) | 106% (inactive) | 13.4% (inactive) | 92.8 | 106 | 2.67% (inactive) | 10.7% (inactive)
22 | O=C(Cn1cnc2c(oc3ccccc32)c1=O)N1CCN(c2ccccc2)CC1 | 95 | 91.5% (inactive) | 95% (inactive) | 91.6% (inactive) | 84.9% (inactive) | -2.86% (inactive) | 87.7 | 84.9 | -0.66% (inactive) | 3.65% (inactive)
23 | CN1C(=O)CSc2ccc(NC(=O)N3CCN(c4ccccn4)CC3)cc21 | 102 | 88.5% (inactive) | 102% (inactive) | 58.2% (inactive) | 91.3% (inactive) | 12.2% (inactive) | 79.1 | 91.3 | -0.4% (inactive) | 3.61% (inactive)
24 | COc1ccc(CNC(=O)CN(C(=O)c2ccc(CN3CCOCC3)o2)C2CCCC2)cc1 | 124 | 84.5% (inactive) | 124% (inactive) | 89% (inactive) | 93.1% (inactive) | 7.3% (inactive) | 85.8 | 93.1 | -1.87% (inactive) | 0.98% (inactive)
25 | COc1ccc(CNc2nc3nc(C)cc(C)n3n2)cc1OC | 104 | 94.5% (inactive) | 104% (inactive) | 111% (inactive) | 108% (inactive) | 5.1% (inactive) | 103 | 108 | -1.71% (inactive) | 7.21% (inactive)
26 | CC1CC(=O)C2=C(C1)OC(N)=C(C#N)C2c1coc2ccccc2c1=O (stereo not given) | 108 | 88.5% (inactive) | 108% (inactive) | 95.1% (inactive) | 97.3% (inactive) | 10.6% (inactive) | 86.7 | 97.3 | -7.33% (inactive) | 2.26% (inactive)
27 | Cc1[nH]c(=O)[nH]c(=O)c1S(=O)(=O)N1CCN(c2cccc(Cl)c2)CC1 | 88 | 112% (inactive) | 88% (inactive) | 82.6% (inactive) | 93.2% (inactive) | 1.64% (inactive) | 91.6 | 93.2 | 3.95% (inactive) | -9.35% (inactive)
28 | Nc1ccc(-n2c(N)c(C(=O)NCc3ccc4c(c3)OCO4)c3nc4ccccc4nc32)cc1 | 72.5 | 66.5% (inactive) | 72.5% (inactive) | 64.6% (inactive) | 55.5% (inactive) | -17.4% (inactive) | 72.9 | 55.5 | -1.73% (inactive) | 6.61% (inactive)
29 | CC(C)CNS(=O)(=O)c1ccc(CCC(=O)N2CCOCC2)cc1 | 87.5 | 94% (inactive) | 87.5% (inactive) | 95% (inactive) | 91.3% (inactive) | -3.29% (inactive) | 94.6 | 91.3 | -4.73% (inactive) | -4.59% (inactive)
30 | CCN1CCN(C(=O)c2ccc3c(=O)n(CCC4=CCCCC4)c(=O)[nH]c3c2)CC1 | 91 | 114% (inactive) | 91% (inactive) | 78.1% (inactive) | 84.7% (inactive) | 16.7% (inactive) | 67.9 | 84.7 | -8.29% (inactive) | -0.55% (inactive)
31 | O=C(c1ccccc1)c1ccc2nc[nH]c2c1 | 96.5 | 89.5% (inactive) | 96.5% (inactive) | 75.4% (inactive) | 102% (inactive) | -15.3% (inactive) | 117 | 102 | 0.26% (inactive) | 3.06% (inactive)
